The results in this text go back to ChEMBL document CHEMBL4219101, “Discovery of 18β-glycyrrhetinic acid conjugated aminobenzothiazole derivatives as Hsp90-Cdc37 interaction disruptors that inhibit cell migration and reverse drug resistance” (Bioorg Med Chem, 2018).

For assay [1], the system named is A549. The assay can be described thus: Induction of apoptosis in human A549 cells assessed as necrotic cells at 10 uM after 24 hrs by Annexin-V FITC/propidium iodide staining based flow cytometry (reference value: 2.32%). Background: In flow cytometry, cells or beads pass a laser one at a time.
Assay [2] deals with A549. Nature of the assay: Induction of apoptosis in human A549 cells assessed as downregulation of Bcl2 protein expression after 24 hrs by Western blot analysis. Format: functional, cell-based. Put shortly:
(§1)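 A549 cells exposed to 5 and 10 µM for 24 h. Lysates cleared at 20000g, protein quantified by BCA and equal amounts run on 12% SDS-PAGE, then transferred to PVDF. Blocked in 5% skim milk in TBST. Probed overnight at 4 °C with antibodies to Bcl-2, Bax, caspase-9, caspase-3 and β-actin (loading reference). Chemiluminescent detection. Three independent experiments.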
(Immunoblotting shows a protein as a band on a membrane.)

For assay [3], the system named is A549. Nature of the assay: Induction of apoptosis in human A549 cells assessed as necrotic cells at 5 uM after 24 hrs by Annexin-V FITC/propidium iodide staining based flow cytometry (reference value: 2.32%).
For assay [4], the system named is A549. The assay can be described thus: Induction of apoptosis in human A549 cells assessed as increase in number of nuclei containing condensed chromatin at 5 to 10 uM after 24 hrs by Hoechest 33258-staining based fluorescence microscopy. Format: functional, cell-based. Put shortly: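 5.0 × 10^5 A549 cells per well exposed to 5 and 10 µM for 24 h, untreated cells as control. Fixed in 4% paraformaldehyde for 30 min, washed with ice-cold PBS and stained with Hoechst 33258 for 20 min in the dark. Condensed nuclei imaged by fluorescence microscopy at 350 nm excitation and 460 nm emission, 200× magnification.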

In assay [5] the test system is HepG2. Nature of the assay: Antiproliferative activity against human HepG2 cells after 48 hrs by MTT assay. Format: functional, cell-based. The note with it: HepG2, 48 h. The procedure, abridged: (§2)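 Cells in log phase seeded at about 1.0 × 10^5 cells/mL in 96-well plates, left 12 h at 37 °C, 5% CO2. Compounds dissolved in DMSO, added at 2.5, 5, 10, 20 and 50 µM, 48 h exposure. Absorbance read at 570/630 nm dual wavelength. Survival expressed relative to negative control. IC50 by Bliss method (n = 5), tests done in triplicate.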
(Tetrazolium assays rely on reduction of a dye to a coloured formazan, in cell work by metabolically active cells.)

Assay [6] has as its system MCF7. Nature of the assay: Antiproliferative activity against human MCF7 cells after 48 hrs by MTT assay. Format: functional, cell-based. The note with it: MCF7, 48 h. The procedure, abridged: as §2
In assay [7] the test system is A549. Nature of the assay: Cell cycle arrest in human A549 cells assessed as accumulation at S phase at 10 uM after 48 hrs by propidium iodide staining-based flow cytometry (reference value: 19.62%). Format: functional.
Assay [8] deals with Heat shock protein HSP90 (Homo sapiens) (UniProt P07900+P08238). Nature of the assay: Inhibition of HSP90 in human A549 cells assessed as induction of HSP70 expression after 24 hrs by Western blot analysis. Type of assay: cell-based. The procedure, abridged: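 A549 cells exposed for 24 h, with geldanamycin as comparator. Whole-cell lysates separated by SDS-PAGE and immunoblotted for the named proteins. β-actin used as reference.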

The test system of assay [9] is A549. Nature of the assay: Induction of apoptosis in human A549 cells assessed as viable cells at 5 uM after 24 hrs by Annexin-V FITC/propidium iodide staining based flow cytometry (reference value: 97.6%). The note with it: A549, 24 h.
Assay [10] concerns A549. Nature of the assay: Inhibition of Hsp90/Cdc37 interaction in human A549 cells assessed as downregulation of Cdc37 in immunoprecipitated HSP90 complex at 5 to 10 uM after 24 hrs by Western blot analysis. Type of assay: cell-based. The procedure, abridged:
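A549 cells exposed to 5 and 10 µM for 24 h, geldanamycin 10 µM as comparator. Lysis in 20 mM Tris-HCl pH 7.4, 25 mM NaCl, 2 mM DTT, 20 mM Na2MoO4, 0.1% NP-40 and protease inhibitors. 500 µg protein immunoprecipitated overnight at 4 °C with anti-Hsp90 antibody, captured on protein G agarose, washed five times and boiled. Cdc37 and Hsp90 detected by Western blot, with input also blotted.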

Assay [11] has as its system A549. The assay can be described thus: Cell cycle arrest in human A549 cells assessed as accumulation at G2 phase at 10 uM after 48 hrs by propidium iodide staining-based flow cytometry (reference value: 10.22%). Type of assay: functional.
Assay [12] can be described thus: Inhibition of His-tagged full-length Hsp90 (unknown origin)/GST-tagged Cdc37M (unknown origin) interaction after 1 hr by HTRF assay. Further details: species or system Homo sapiens. The procedure, abridged: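 TR-FRET in PBS containing 400 mM KF, pH 7.3. His-tagged full-length Hsp90 and GST-Cdc37M, each 250 nM final, incubated with compound for 1 h at 37 °C. Anti-GST-Cryptate and anti-6His-XL665 then added for a further 0.5 h at 37 °C. Excitation 320 nm, emission 665/620 nm, reported as ratio ×10,000. Negative and blank controls run in each assay.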

The nature of assay [13]: Antiproliferative activity against human NCI-460 cells after 48 hrs by MTT assay. The note with it: NCI-460, 48 h. Format: functional, cell-based. Put shortly:
as §2

The subject of assay [14] is A549. The assay can be described thus: Induction of apoptosis in human A549 cells assessed as intracellular ROS levels at 5 uM after 24 hrs by FITC-DCF-DA-fluorescence based flow cytometry (reference value: 0.832%). Type of assay: functional. Put shortly:
(§3)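 A549 cells exposed to 5 and 10 µM for 24 h, untreated cells as control. Collected, washed with ice-cold PBS and loaded with DCFH-DA in cell-free medium for 20 min at 37 °C in the dark, then washed. Fluorescence measured by flow cytometry at 485 nm excitation and 538 nm emission. Mean ± S.D. of three independent experiments.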

In assay [15] the test system is A549. Nature of the assay: Cell cycle arrest in human A549 cells assessed as accumulation at G1 phase at 10 uM after 48 hrs by propidium iodide staining-based flow cytometry (reference value: 70.16%). Format: functional.
Assay [16] relates to A549. Nature of the assay: Induction of apoptosis in human A549 cells assessed as increase in intracellular ROS levels after 24 hrs by FITC-DCF-DA-fluorescence based flow cytometry. Format: functional, cell-based. Put shortly:
as §3

Assay [17] concerns A549. The assay can be described thus: Induction of apoptosis in human A549 cells assessed as late apoptotic cells at 5 uM after 24 hrs by Annexin-V FITC/propidium iodide staining based flow cytometry (reference value: 0.030%).
Assay [18] relates to A549. The assay can be described thus: Induction of apoptosis in human A549 cells assessed as early apoptotic cells at 10 uM after 24 hrs by Annexin-V FITC/propidium iodide staining based flow cytometry (reference value: 0.080%).
The subject of assay [19] is A549. The assay can be described thus: Induction of apoptosis in human A549 cells assessed as upregulation of cleaved caspase-9 protein expression after 24 hrs by Western blot analysis. Type of assay: functional, cell-based. Put shortly: as §1
Assay [20] concerns A549. The assay can be described thus: Inhibition of HSP90/Cdc37 interaction in human A549 cells assessed as suppression cellular migration at 5 to 10 uM after 24 hrs by wound healing assay. Format: cell-based. The procedure, abridged:
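Scratch wounds made in A549 monolayers, cells then exposed to 5 µM and 10 µM. Wound closure imaged by microscopy at 0 h and 24 h, magnification 200×.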

In assay [21] the test system is A549. The assay can be described thus: Induction of apoptosis in human A549 cells assessed as upregulation of cleaved caspase-3 protein expression after 24 hrs by Western blot analysis. Type of assay: functional, cell-based. Put shortly: as §1

Activity calls are given as the source filed them. The calls are words filed in the database; no cut-off is given here.

With `CCOC(=O)[C@@]1(C)CC[C@]2(C)CC[C@]3(C)C(=CC(=O)[C@@H]4[C@@]5(C)CC[C@H](OC(=O)CCC(=O)Nc6nc7ccc(F)cc7s6)C(C)(C)[C@@H]5CC[C@]43C)[C@@H]2C1`, the Activity was 1.15% in assay [1]; “Dose-dependent effect” in [2]; 2.18% in assay [3]; “Dose-dependent effect” in assay [4]; 40.35% in assay [7]; 12.51% in [11]. The Activity was 13.6% in assay [14]; 47.14% in assay [15]; “Dose-dependent effect” in assay [16]; 3.84% in [17]; 14% in assay [18]; “Dose-dependent effect” in assay [19]. For the same compound, the Activity entry in assay [21] is “Dose-dependent effect”. The IC50 (usually the concentration that gives 50% inhibition) was 10.6 µM in assay [5], 6.37 µM in assay [6], 0.14 µM in [12] and 7.41 µM in [13]. In addition, the inhibition result in [8] is “Dose-dependent effect”. Also, the viability – broadly, the share of living cells, or the viability signal relative to a control – at 5 µM in assay [9] was 85.5%. The inhibition entry in assay [10] and in [20] was “Active” throughout.
